How the values were obtained:
[1] = Mouse liver microsome assay; format: in vitro ADME; details: for metabolism of the C-4 carboxanilide aromatic ring: microsomal metabolism studies, in words; for CLint scaled at 0.08 uM: female, CD-1, mouse, liver microsomes, pH 7.4
Summary of the method: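 Pooled female CD-1 mouse liver microsomes in 0.1 M potassium phosphate (pH 7.4) with EDTA. Test compound (0.08 uM final) incubated with NADPH-regenerating system at 37 °C, shaken, in triplicate. At 0, 0.5, 1, 2 and 4 h, quenched with cold methanol containing 2 μM caffeine internal standard; UPLC-MS. Half-life from the decay slope; CLint scaled with 0.5 mg/mL protein, 45 mg microsome/g liver and 52 g liver/kg.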

[2] = Dose related exposure in the rat; format: in vivo; details: data not shown
Ames' assay = format: cell-based

SMILES	CLint scaled at 0.08 uM [1]	other results
COc1ccc(NC(=O)[C@H]2c3ccccc3C(=O)N(CC(C)C)[C@@H]2c2cccs2)cc1Cl (racemic) [10b]	–	metabolism of the C-4 carboxanilide aromatic ring [1]: readily demethylated
CC(C)CN1C(=O)c2ccccc2[C@H](C(=O)Nc2cccc(C#N)c2)[C@H]1c1cccs1 (racemic) [10d]	195 mL/min/kg	metabolism of the C-4 carboxanilide aromatic ring [1]: hydroxylated
CC(C)CN1C(=O)c2ccccc2[C@H](C(=O)Nc2ccc(F)c(C#N)c2)[C@H]1c1ccc(C#N)s1 (racemic) [11l]	44.7 mL/min/kg	–
CC(C)CN1C(=O)c2ccccc2[C@H](C(=O)Nc2ccc(F)c(C#N)c2)[C@H]1c1cn[nH]c1 (racemic) [11t]	162 mL/min/kg	–
N#Cc1cc(NC(=O)[C@H]2c3ccccc3C(=O)N(CC(F)(F)F)[C@@H]2c2cn[nH]c2)ccc1F (relative stereo) [13h, (3S*,4S*)-N-(3-Cyano-4-fluorophenyl)-1-oxo-3-(1H-pyrazol-4-yl)-2-(2,2,2-trifluoroethyl)-1,2,3,4-tetrahydroisoquinoline-4-carboxamide]	< 13.5 mL/min/kg	–
N#Cc1cc(NC(=O)[C@H]2c3ccccc3C(=O)N(CC(F)(F)F)[C@@H]2c2cccnc2)ccc1F (relative stereo) [13i, (3S*,4S*)-N-(3-Cyano-4-fluorophenyl)-1-oxo-3-(pyridin-3-yl)-2-(2,2,2-trifluoroethyl)-1,2,3,4-tetrahydroisoquinoline-4-carboxamide]	33.1 mL/min/kg	dose related exposure [2]: excellent dose related exposure
N#Cc1cc(N)ccc1F [3-cyano-4-fluoroaniline]	–	Ames' assay result (Ames' assay): negative

From article PMC5573263 (Journal of medicinal chemistry, 2016)
